“And” between values parts separate entries of the source, which are not always exact repeats. Equal values may be shown once. The source made the active and inactive calls. The calls are words filed in the database; no cut-off is given here.
Assays:
[1] = biological target: Human immunodeficiency virus type 1 integrase (Human immunodeficiency virus 1, UniProt Q7ZJM1); test: Inhibitory activity against integrase as yield of terminal cleavage products
Method in brief: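 Purified HIV-1 integrase incubated with an end-labeled substrate oligonucleotide across a compound titration. Products separated by electrophoresis and visualized by autoradiography; terminal cleavage product quantitated relative to positive control without inhibitor.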

[2] = test system: Molluscum contagiosum virus; test: The relaxation activity of MCV topoisomerase was assayed at 500 electrophoresis; No Inhibition; assay type: functional, organism-based
Method in brief: (§1)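 Type 1B topoisomerase of molluscum contagiosum virus; relaxation of supercoiled plasmid DNA monitored by mobility shift on agarose gel electrophoresis.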

[3] = The compound was tested for toxicity using MTT cytotoxicity assay in Hela cell culture, activity expressed as LD50 value.; assay type: cell-based; conditions: human, HeLa cells; read-out: LD50 (the source's name)
Method in brief: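 HeLa cells in culture exposed to a range of compound concentrations; viability read out with MTT dye; LD50 derived from the concentration series.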

[4] = test system: Molluscum contagiosum virus; test: The relaxation activity of MCV topoisomerase was assayed at 100 electrophoresis; No Inhibition; assay type: functional, organism-based
Method in brief: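 Counterscreen against the type 1B topoisomerase of molluscum contagiosum virus (MCV). Relaxation of supercoiled plasmid DNA was followed by the change in its mobility on agarose gel electrophoresis, with compound present.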

[5] = test system: Molluscum contagiosum virus; test: The relaxation activity of MCV topoisomerase was assayed at 170 electrophoresis; No Inhibition; assay type: functional, organism-based; method in brief: as §1
[6] = test system: Human immunodeficiency virus 1; test: The compound was tested in vitro for inhibition of PIC (preintegrated complexes) from HIV-1 infected cells; assay type: functional
Method in brief: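 Preintegration complexes isolated from HIV-1-infected cells used as integration source; mixed with naked DNA target and incubated 37 °C for 1 h in presence of compound.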

Sequence of Human immunodeficiency virus type 1 integrase (Q7ZJM1 whole entry): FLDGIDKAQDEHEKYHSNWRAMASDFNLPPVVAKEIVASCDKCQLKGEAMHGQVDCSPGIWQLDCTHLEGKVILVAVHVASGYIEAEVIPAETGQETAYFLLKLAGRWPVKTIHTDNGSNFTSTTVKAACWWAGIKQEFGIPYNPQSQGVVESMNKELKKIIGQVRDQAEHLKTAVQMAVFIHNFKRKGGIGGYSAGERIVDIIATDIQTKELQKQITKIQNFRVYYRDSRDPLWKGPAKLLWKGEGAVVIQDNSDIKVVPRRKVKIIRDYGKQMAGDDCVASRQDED

SMILES | IC50 [1] | inhibition [2] | CC50 [3] [µM] | inhibition [4] | inhibition [5] | IC50 [6] [µM]
COc1ccc(-c2c3n(c4c(=O)oc5cc(OS(=O)(=O)O)c(OC)cc5c24)CCc2cc(OC)c(OC)cc2-3)cc1O | 34 µM and 25 µM | inactive | 145 |  |  | 
COc1ccc(-c2c3n(c4c(=O)oc5cc(OS(=O)(=O)O)c(OC)cc5c24)C(O)Cc2c-3cc(OC)c(OC)c2OC)cc1O (centres undefined) | 73 µM and 51 µM | inactive | 130 |  |  | 
COc1ccc(-c2c3n(c4c(=O)oc5cc(O)c(OC)cc5c24)CCc2c-3cc(OC)c(OC)c2OC)cc1O | 27 µM and 24 µM |  | 27 | inactive |  | 
COc1ccc(-c2c3c4cc(OC)c(O)cc4oc(=O)c3n3ccc4cc(O)c(OC)cc4c23)cc1O | 18 µM and 19 µM |  | 5 | inactive |  | 
COc1ccc(-c2c3c4cc(OC)c(OS(=O)(=O)O)cc4oc(=O)c3n3ccc4cc(OC)c(OC)cc4c23)cc1O | 16 µM and 22 µM |  | 274 |  | inactive | 88
COc1ccc(-c2c3c4cc(OC)c(O)cc4oc(=O)c3n3ccc4c(OC)c(OC)c(OC)cc4c23)cc1O | 19 µM and 14 µM |  | 28 |  | inactive | 
